Assay outcomes as filed in PubChem.
In the library only some 2.9% were active in any assay of this set; here they are far more common.
DENV2 CPE rescue: DENV2-induced cell death inhibition; hit rate 1.7% among 350,000; DENV2-infected cells, cytopathic effect rescue, plate reader; CPE inhibition, % at 9.99 µM; in the data active = CPE inhibition above about 20%, passing the limit was not always enough; inconclusive = no clear call, values can overlap the other calls; tested in BHK-21 cells;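 also: 0% = median of neutral control wells and 100% = median of positive control wells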
E-sel inducer: E-selectin induction on HUVECs; HUVEC E-selectin immunofluorescence imaging; normalized: neutral wells 0, TNF-alpha wells 100; AID 686992; hit rate 0.37% among 260,000; activation, % at 7.58 µM;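 active = mean E-selectin-positive cell signal at least 10% of the positive control, reached in at least 60% of replicates, without over 20% cell loss; inconclusive = no rule given, readout overlaps actives, possibly toxicity-flagged; inactive = the rest, including those meeting only one limit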
Target sequence (P16581 whole entry, looked up): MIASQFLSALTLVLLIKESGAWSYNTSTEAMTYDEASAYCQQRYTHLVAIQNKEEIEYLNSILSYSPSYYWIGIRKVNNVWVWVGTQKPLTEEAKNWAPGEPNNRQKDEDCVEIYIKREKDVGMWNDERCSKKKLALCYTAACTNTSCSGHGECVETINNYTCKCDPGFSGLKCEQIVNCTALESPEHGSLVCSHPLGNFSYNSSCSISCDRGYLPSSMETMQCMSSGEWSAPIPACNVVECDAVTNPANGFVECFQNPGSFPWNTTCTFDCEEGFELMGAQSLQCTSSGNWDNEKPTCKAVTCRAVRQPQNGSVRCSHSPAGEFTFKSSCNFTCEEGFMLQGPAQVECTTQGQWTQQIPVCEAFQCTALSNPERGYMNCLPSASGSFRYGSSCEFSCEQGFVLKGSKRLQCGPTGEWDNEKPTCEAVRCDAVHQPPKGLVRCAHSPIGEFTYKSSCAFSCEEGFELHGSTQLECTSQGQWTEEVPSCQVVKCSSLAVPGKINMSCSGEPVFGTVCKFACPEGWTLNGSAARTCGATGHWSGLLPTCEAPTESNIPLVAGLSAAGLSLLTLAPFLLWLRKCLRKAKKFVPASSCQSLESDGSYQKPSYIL
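Test system: HUVEC; input: 3,000 HUVEC/well; measured by: immunofluorescence imaging; read-out: % PE-positive cells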
SIRT5 block: blocks human SIRT5 desuccinylation of peptide; inhibition, % at 15 µM; hit rate 1.1% among 330,000; Purified SirT5, succinyl-peptide AMC, trypsin-coupled fluorescence; in the data active = inhibition above about 15%; inconclusive = no clear call, values can overlap the other calls
Active calls of the source: *; ? = inconclusive; nt = not tested or not shown; ! = not active in a repeat.

SMILES	DENV2 CPE rescue	E-sel inducer	SIRT5 block
CCc1ccc(CN(C)C(=O)C2CCC(=O)N(Cc3ccccn3)C2)cc1 (centres undefined)	7	0	31*
COC(=O)c1ccc2nc(-c3ccc(OC)c(OC)c3)c(Cc3ccccc3OC)n2c1	2	0	-3
COC(=O)C1(CC2CC(c3ccncc3)=NO2)CCN(C(=O)OC(C)(C)C)CC1 (centres undefined)	37*	0	nt
CN1CCN(S(=O)(=O)c2cccc(C(=O)N3CCN(c4ccccc4)CC3)c2)CC1	-3	1	17*
C[C@H](NC(=O)[C@H](Cc1ccccc1)n1c(=O)[nH]c2ccccc2c1=O)C(=O)N1CCC(C(=O)O)CC1	-7	nt	15*
O=C(CSc1nnc(NC(=O)Cc2ccccc2)s1)NCC1CCCO1 (centres undefined)	?	nt	-6
O=S(=O)(Nc1cccc(S(=O)(=O)N2CCCC2)c1)c1cccs1	7	116*	nt
CC(C)NC(=O)N(C)C[C@H]1Oc2c(NC(=O)C3CC3)cccc2C(=O)N([C@@H](C)CO)C[C@H]1C	-4	-1	5
O=[N+]([O-])c1ccc(N2CCCC2)nc1N1CCCC1	7	1	1
CC1(C(=O)NCc2ccco2)Cc2c(-c3ccc(C(N)=O)cc3)ccnc2O1 (centres undefined)	40*	nt	nt
CCN1CCN(C(=O)/C=C/c2ccc(OC)cc2)CC1	4	nt	0
Cn1nc(C(=O)Nc2ccc(Cl)cc2)cc1C(=O)Nc1ccc(Cl)cc1	6	nt	-3
C[C@@H]1CCCCO[C@@H](CN(C)Cc2ccc(C(F)(F)F)cc2)[C@@H](C)CN([C@@H](C)CO)C(=O)c2cc(NS(=O)(=O)c3ccc(Cl)cc3)ccc2O1	3	0	16*
Cc1ccc(CNC(=O)CNC(=O)[C@@H]2Cc3ccccc3CN2)cc1	5	0	37*
Cc1noc(C)c1NC(=O)N(C)C[C@H]1Oc2ccc(NC(=O)Nc3ccc4c(c3)OCO4)cc2C(=O)N([C@H](C)CO)C[C@H]1C	?	-15	13
COCCn1c(SCC(=O)Nc2ccc(F)cc2)nc2c(c1=O)SCC2	-6	0	nt
O=C(CNS(=O)(=O)c1ccccc1)NCC(=O)N1CCCCC1	-9	0	15*
CC(C(=O)NCc1ccccc1)n1c(CSCCOc2ccccc2)nc2ccccc21 (centres undefined)	40*	0	-1
COc1ccccc1NC(=O)Nc1nc(CC(=O)N2CCN(c3ccc(F)cc3)CC2)cs1	40*	1	-1
Cc1cccc(N2CCN(C(C(=O)NCc3ccccc3)c3ccc(F)cc3)CC2)c1C (centres undefined)	59*	0	-1
CN(C)c1ccc(CN(C(=O)/C=C/c2ccco2)C2CCS(=O)(=O)C2)cc1 (centres undefined)	0	nt	-5
CNC(=O)N(C1=NCC(C)(C)S1)c1ccc(F)c(Cl)c1	-8	0	-1
CO[C@H]1CN(C)C(=O)c2cc(NS(=O)(=O)c3cn(C)cn3)ccc2OC[C@H](C)NC[C@@H]1C	-4	0	-4
CCSc1nnc(CSc2ncccn2)n1C	1	8	-3
C=CCOC(=O)C(=O)/C=C/c1ccc2c(c1)Cc1ccccc1-2	37*!	0	0
SMILES	DENV2 CPE rescue	E-sel inducer	SIRT5 block
COc1ccc(CN(C)C[C@@H]2Oc3ccc(NS(=O)(=O)c4ccc(Cl)cc4)cc3C(=O)N([C@H](C)CO)C[C@H]2C)cc1	-2	-12	3
CC(OC(=O)c1cccc(Cl)c1)C(=O)NC1CCCCC1C (centres undefined)	6	0	-3
COC(=O)Nc1ccc(S(=O)(=O)NC2CCS(=O)(=O)C2)cc1 (centres undefined)	2	0	2
CN1C(=O)c2cc(NS(=O)(=O)c3ccc(F)cc3)ccc2OC[C@H]2O[C@H](CC(=O)O)CC[C@@H]21	-7	0	-5
C[C@@H]1CCCCO[C@@H](CN(C)C(=O)Nc2ccc(F)cc2)[C@@H](C)CN([C@H](C)CO)C(=O)c2cc(NS(=O)(=O)c3ccc(F)cc3)ccc2O1	-13	0	nt
COc1ccc(NC(=O)Nc2ccc3c(c2)CC(=O)N([C@H](C)CO)C[C@H](C)[C@@H](CN(C)C(=O)Nc2cccc4ccccc24)O3)cc1	-1	0	nt
NC(=O)NCC#Cc1ccc2c(c1)[C@]1(C(=O)N2)[C@H](c2ccccc2OCCO)N2[C@H](c3ccccc3)[C@H](c3ccccc3)OC(=O)[C@H]2[C@@H]1C(=O)N1CCN(c2ncccn2)CC1	11	nt	21*
O=C(Nc1ccc(Cl)cc1)N[C@H]1CC[C@H](CCn2cc(Cc3ccccc3)nn2)O[C@H]1CO	4	-1	-3
CC=Cc1ccc2n(c1=O)C[C@@H]1[C@@H](CO)[C@H](C(=O)Nc3ccc(-c4ccccc4)cc3)[C@H]2N1C (mixture of isomers)	-3	0	0
CC1(C(=O)NCc2ccccc2)CN(S(C)(=O)=O)CC(=O)N1CCc1ccccc1 (centres undefined)	-7	0	-1
CN(C)/C=C/C(=O)c1ccc(F)cc1F	4	3	-1
CN(Cc1ccccc1)C(=O)c1[nH]cnc1C(=O)NCc1ccccc1	0	0	-1
C[C@@H]1CCCCO[C@H](CN(C)Cc2ccc(Cl)c(Cl)c2)[C@@H](C)CN([C@H](C)CO)C(=O)c2cc(NC(=O)Nc3ccc4c(c3)OCO4)ccc2O1	1	0	0
COc1ccc(NC(=O)Nc2ccc3c(c2)C(=O)N([C@H](C)CO)C[C@@H](C)[C@@H](CN(C)Cc2ccc(Cl)c(Cl)c2)O3)cc1	-1	-1	3
Cc1ccc(S(=O)(=O)N2CCCCC2)cc1NC(=O)COC(=O)c1ccc(=O)[nH]c1	2	0	-4
Cc1ccc(NC(=O)CN2C(=O)N/C(=C/c3ccccc3OCc3cccc(C(=O)O)c3)C2=O)cc1	7	nt	1
CCN(Cc1ccccc1)C(=O)C1CCN(c2ncnc3c2nc2n3CCCCC2)CC1	-3	nt	5
C[C@@H]1CN([C@@H](C)CO)C(=O)c2cccc(NC(=O)C3CC3)c2O[C@H]1CN(C)Cc1ccc(Oc2ccccc2)cc1	-8	-1	-2
COc1ccc2c3c([nH]c2c1)[C@@H](CO)N(C(=O)c1cccc(F)c1)CC31CCN(C(=O)c2cccc(F)c2)CC1	22*	0	1
CC(C)CNS(=O)(=O)c1ccc(S(=O)(=O)N2CCC3(CC2)OCCO3)cc1	7	0	-4
COc1ccc(CN(C)C[C@H]2Oc3ccc(NS(=O)(=O)c4cccs4)cc3C(=O)N([C@H](C)CO)C[C@H]2C)cc1	5	-24	-4
Clc1cc(Br)ccc1OCCOCCN1CCCC1	25*	nt	-4
CCC(=O)N1[C@@H]2c3ccc(-c4cccc(F)c4)c(=O)n3C[C@@H]2[C@@H](CO)[C@@H]1C(=O)OC	76*	0	-13
CCCCNC(=O)/C(C#N)=C/c1ccc2c(c1)OCCO2	5	1	-5
Cc1ccc(C(=O)Nc2cc([N+](=O)[O-])ccc2C)cc1	nt	nt	-3
SMILES	DENV2 CPE rescue	E-sel inducer	SIRT5 block
COc1ccccc1NC(=O)N1CC(=O)N2[C@H](CO)[C@@H](c3ccc(C#CC4CC4)cc3)[C@H]2C1	0	0	22*
CC(=O)n1cc([C@H]2C=C(C(=O)N3CCN(Cc4ccc5c(c4)OCO5)CC3)O[C@@H](OCc3ccc(CO)cc3)C2)c2ccccc21	24*	0	11
CN(C)C(CNC(=O)c1ccco1)c1cccs1 (centres undefined)	?	nt	-5
CN(C)C(CNC(=O)c1cccs1)c1ccco1 (centres undefined)	35*	nt	-4
CCOC(=O)C1=C[C@@H](c2ccccc2)N(S(=O)(=O)c2ccc(C)cc2)[C@H]1c1cccc(Cl)c1	30*	0	-1
C[C@H](NC(=O)C[C@@H]1C=C[C@H](NC(=O)C2CCC2)[C@H](CO)O1)c1ccccc1	-6	0	5
N#CCCN(C(=O)COC(=O)CCc1c[nH]c2ccccc12)c1ccc(F)cc1	3	0	2
COc1ccc(OC)c(CN2CCN(CCCc3ccccc3)C(CCO)C2)c1 (centres undefined)	-7	nt	-6
COc1cccc(-c2nc(CS(=O)CC(=O)NC3CCCC3)c(C)o2)c1 (centres undefined)	4	0	1
Cc1ccc(S(=O)(=O)N2CCC(=O)N(CCOCc3cccc(C(F)(F)F)c3)CC2)cc1	-9	0	nt
C=CCC[C@@H](Cc1ccc(F)cc1)C(=O)OCCNC(=O)[C@@H](CC=C)CC(=O)N[C@@H](CO)Cc1ccccc1	-7	-6	-4
Cc1ccc(S(=O)(=O)Nc2ccc3c(c2)C(=O)N([C@@H](C)CO)C[C@H](C)[C@H](CN(C)S(=O)(=O)c2cccs2)OCCCC[C@@H](C)O3)cc1	-9	0	18*
CCOc1ccccc1NC(=O)NS(=O)(=O)c1ccc(C)cc1	nt	nt	-4
